We go through four molecules from ChEMBL document CHEMBL3352606, “Oligo-β-(1 → 3)-glucans: impact of thio-bridges on immunostimulating activities and the development of cancer stem cells” (J Med Chem, 2014).

The source made the active and inactive calls. The rule behind the calls is not given here.

The subject of data set [1] is ZR-75-1. Kind of data set: Effect on CDC25 expression in human ZR-75-1 cells at by RT-PCR analysis. The data set is classed as functional, cell-based. A digest of the protocol: (§1)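 Total RNA was Trizol-extracted from control and treated cells (ZR-75-1 or Detroit 573; 10% heat-inactivated FCS, 37 °C, 5% CO2). 200 ng was taken through one-step RT-PCR: 30 min at 50 °C, 2 min at 95 °C, then 25 cycles with gene-specific annealing and extension. Products were run on 1.0% agarose, normalised to β-actin and quantified by densitometry. Three independent experiments, Student's t test.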

The species entered for data set [2] is Mus musculus. Kind of data set: Immunostimulation activity in BALB/c mouse assessed as stimulation of […] neutrophils measured […] in presence of polymyxin B. The data set is classed as functional, organism-based. A digest of the protocol: (§2)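 This is the HEMA-particle phagocytosis assay repeated with 10 μg/mL polymyxin B added to the samples. Peritoneal cells (1 × 10^7, RPMI-1640 with 5% FCS) and heparinised orbital-plexus blood were taken from mice injected with oligosaccharides 1 or 4 days before. Cells were Giemsa-stained, and those carrying ≥3 particles were scored positive.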

For data set [3], the species on record is Mus musculus. Kind of data set: Immunostimulation activity in BALB/c mouse assessed as stimulation of peritoneal macrophages measured […] post compound injection. The data set is classed as functional, organism-based. In outline:
(§3)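 Mice were injected with oligosaccharides 1 or 4 days before. Peritoneal macrophages (1 × 10^7, in RPMI-1640 with 5% FCS) were incubated with HEMA particles, Giemsa-stained and differentially counted; cells with ≥3 particles were scored positive. Peripheral blood was scored the same way, using one heparinised drop from the orbital plexus. Mean of three experiments ± SD.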

The species named for data set [4] is Mus musculus. The data set can be described thus: Immunostimulation activity in BALB/c mouse assessed as influx of peritoneal macrophages measured 1 to 3 days post compound injection. The data set is classed as functional, organism-based.
The test system of data set [5] is ZR-75-1. The data set can be described thus: Upregulation of PKC expression in human ZR-75-1 cells at by RT-PCR analysis. The data set is classed as functional, cell-based. A digest of the protocol:
as §1

Data set [6] in a line: Downregulation of CDC25 expression in human Detroit 573 cells at by RT-PCR analysis. The data set is classed as ADME, cell-based. A digest of the protocol:
as §1

A short description of data set [7]: Upregulation of PKC expression in human Detroit 573 cells at by RT-PCR analysis. It is filed as ADME, cell-based. A digest of the protocol:
as §1

The nature of data set [8]: Upregulation of CDC42 expression in human Detroit 573 cells at by RT-PCR analysis. The data set is classed as ADME, cell-based. A digest of the protocol:
as §1

The species named for data set [9] is Mus musculus. The data set can be described thus: Immunostimulation activity in BALB/c mouse assessed as stimulation of monocytes measured […] post compound injection. It is filed as functional, organism-based. In outline: as §3
Data set [10] is filed under the species Mus musculus. The data set can be described thus: Immunostimulation activity in BALB/c mouse assessed as stimulation of peritoneal macrophages measured […] in presence of polymyxin B. It is filed as functional, organism-based. A digest of the protocol: as §2
For data set [11], the species on record is Mus musculus. Kind of data set: Immunostimulation activity in BALB/c mouse assessed as stimulation of […] neutrophils measured […] post compound injection. The data set is classed as functional, organism-based. A digest of the protocol:
as §3

Data set [12] is filed under the species Mus musculus. Kind of data set: Immunostimulation activity in BALB/c mouse assessed as stimulation of monocytes measured […] post compound injection in presence of polymyxin B. The data set is classed as functional, organism-based. In outline:
as §2

The species named for data set [13] is Mus musculus. Kind of data set: Immunostimulation activity in BALB/c mouse assessed as production of IL-2 in splenocytes measured 1 to 3 days post compound injection. It is filed as functional, organism-based. A digest of the protocol: (§4)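 Purified spleen cells (2 × 10^6/mL in RPMI 1640 with 5% FCS) were cultured for 72 h at 37 °C, 5% CO2; 1 μg Concanavalin A was added to positive-control wells. Supernatants were filtered at 0.45 μm and IL-2 was measured by mouse IL-2 ELISA kit. Mean of three experiments ± SD; PBS-injected mice served as controls.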

Data set [14] relates to Mus musculus. Kind of data set: Immunostimulation activity in BALB/c mouse assessed as production of IL-2 in conA-stimulated splenocytes at 100 ug, ip by EIA. It is filed as functional, organism-based. A digest of the protocol: as §4
A short description of data set [15]: Downregulation of NF-kappaB expression in human Detroit 573 cells at by RT-PCR analysis. The data set is classed as ADME, cell-based. A digest of the protocol: as §1
Data set [16] deals with Mus musculus. The data set can be described thus: Immunostimulation activity in BALB/c mouse assessed as production of TNF-alpha in peripheral blood at 100 ug, ip by EIA. It is filed as functional, organism-based. A digest of the protocol: (§5)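 BALB/c mice received 100 μg oligosaccharide i.p., or PBS. Mice were sacrificed at intervals and serum was stored at −80 °C for ≤1 week. IL-1β and TNF-α were measured by ELISA at 450 nm with 570 nm correction, against a standard curve run with each assay (linear regression). Mean of three experiments ± SD.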

Data set [17] has as its system Mus musculus. The data set can be described thus: Immunostimulation activity in BALB/c mouse assessed as production of […] in peripheral blood at 100 ug, ip by EIA. It is filed as functional, organism-based. A digest of the protocol: as §5
Data set [18] relates to ZR-75-1. The data set can be described thus: Downregulation of CDC42 expression in human ZR-75-1 cells at by RT-PCR analysis. It is filed as functional, cell-based. In outline: as §1
Data set [19] concerns ZR-75-1. Kind of data set: Upregulation of NF-kappaB expression in human ZR-75-1 cells at by RT-PCR analysis. The data set is classed as functional, cell-based. In outline:
as §1

For the molecule `OC[C@H]1O[C@@H](S[C@@H]2[C@@H](O)[C@H](S[C@H]3[C@H](O)[C@@H](CO)OC(O)[C@@H]3O)O[C@H](CO)[C@H]2O)[C@H](O)[C@@H](O)[C@@H]1O` (stereo partly specified), the outcome in the data set with ZR-75-1 [1] was inactive. For the same molecule, the outcome in the data set filed under Mus musculus [2], in the data set filed under Mus musculus [3], in the data set filed under Mus musculus [4], with ZR-75-1 [5], in the data set filed under Mus musculus [9] and in the data set listed under Mus musculus [10] was Active. In addition, the result in the data set listed under Mus musculus [11] and in the data set filed under Mus musculus [12] was Active. Also, the Activity result in data set [6] was “Non-toxic”; in data set [7], “Toxic”; in data set [8], “Non-toxic”.
Take `OC[C@H]1O[C@@H](O[C@@H]2[C@@H](O)[C@H](S[C@@H]3[C@@H](O)[C@H](S[C@H]4[C@H](O)[C@@H](CO)OC(O)[C@@H]4O)O[C@H](CO)[C@H]3O)O[C@H](CO)[C@H]2O)[C@H](O)[C@@H](O)[C@@H]1O` (stereo partly specified): the result in the data set filed under Mus musculus [13], in the data set listed under Mus musculus [2], in the data set filed under Mus musculus [3], in the data set listed under Mus musculus [4], in the data set with ZR-75-1 [5] and in the data set on Mus musculus [14] was Active. The result with Mus musculus [16], in the data set listed under Mus musculus [9], in the data set listed under Mus musculus [10], in the data set with Mus musculus [17], in the data set listed under Mus musculus [11] and in the data set filed under Mus musculus [12] was Active. Moreover, the results for the Activity entry in [15], in data set [7] and in data set [8] were “Toxic”, “Toxic” and “Non-toxic”, respectively.
On to `OC[C@H]1O[C@@H](O[C@@H]2[C@@H](O)[C@H](O[C@@H]3[C@@H](O)[C@H](S[C@H]4[C@H](O)[C@@H](CO)OC(O)[C@@H]4O)O[C@H](CO)[C@H]3O)O[C@H](CO)[C@H]2O)[C@H](O)[C@@H](O)[C@@H]1O` (stereo partly specified), for which, in the data set with ZR-75-1 [1], the outcome was inactive. In addition, the result in the data set filed under Mus musculus [13], in the data set listed under Mus musculus [2], in the data set filed under Mus musculus [3], in the data set listed under Mus musculus [4], in the data set with ZR-75-1 [5] and in the data set with Mus musculus [14] was Active. For the same molecule, the result with Mus musculus [16], in the data set listed under Mus musculus [9], in the data set listed under Mus musculus [10], in the data set with ZR-75-1 [18], in the data set on Mus musculus [17] and in the data set filed under Mus musculus [11] was Active. Moreover, the outcome in the data set filed under Mus musculus [12] was Active. Moreover, the Activity entry in [6] is given as “Non-toxic”; in data set [15] it was “Non-toxic”; in data set [7], “Toxic”.
`OC[C@H]1O[C@@H](O[C@@H]2[C@@H](O)[C@H](S[C@@H]3[C@@H](O)[C@H](O)O[C@H](CO)[C@H]3O)O[C@H](CO)[C@H]2O)[C@H](O)[C@@H](O)[C@@H]1O`: the outcome in the data set with ZR-75-1 [1] was inactive. Further, the result in the data set listed under Mus musculus [13], in the data set filed under Mus musculus [2], in the data set listed under Mus musculus [3], in the data set listed under Mus musculus [4], in the data set on ZR-75-1 [5] and in the data set on Mus musculus [14] was Active. Besides, the result in the data set with Mus musculus [16], in the data set filed under Mus musculus [9], in the data set listed under Mus musculus [10], with Mus musculus [17], in the data set with ZR-75-1 [19] and in the data set filed under Mus musculus [11] was Active. Moreover, in the data set filed under Mus musculus [12], the outcome was Active. Besides, the Activity result in data set [6] is “Non-toxic”; in data set [15], “Non-toxic”; in data set [7], “Toxic”.
